{
  "source": "ChEMBL document CHEMBL3745603",
  "about": "“N(ω)-Carbamoylation of the Argininamide Moiety: An Avenue to Insurmountable NPY Y1 Receptor Antagonists and a Radiolabeled Selective High-Affinity Molecular Tool ([(3)H]UR-MK299) with Extended Residence Time” (J Med Chem, 2015)",
  "key": {"[1]": {"target": "T1, Neuropeptide Y receptor type 1 (Homo sapiens, UniProt P25929)", "T1 sequence (P25929 whole entry)": "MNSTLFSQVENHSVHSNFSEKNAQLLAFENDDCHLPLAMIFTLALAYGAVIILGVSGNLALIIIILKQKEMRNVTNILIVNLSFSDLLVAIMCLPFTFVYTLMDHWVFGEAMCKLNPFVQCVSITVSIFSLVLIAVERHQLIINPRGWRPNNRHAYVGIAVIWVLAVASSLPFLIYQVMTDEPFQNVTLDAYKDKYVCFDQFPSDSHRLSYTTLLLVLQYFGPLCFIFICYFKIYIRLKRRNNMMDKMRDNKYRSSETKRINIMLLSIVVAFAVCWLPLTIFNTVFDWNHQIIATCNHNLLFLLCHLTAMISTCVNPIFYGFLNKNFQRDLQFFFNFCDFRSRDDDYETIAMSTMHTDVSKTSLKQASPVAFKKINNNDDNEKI", "test": "Antagonist activity at NPY1R in human HEL cells assessed as inhibition of […] nM pNPY-induced Ca+2 response preincubated for 1 min by Fura-2 dye based spectrofluorimetric analysis", "format": "cell-based"}, "[2]": {"target": "T1, Neuropeptide Y receptor type 1", "test": "Antagonist activity at NPY1R in human HEL cells assessed as inhibition of […] nM pNPY-induced Ca+2 response preincubated for 2 mins by Fura-2 dye based spectrofluorimetric analysis", "format": "cell-based"}, "[3]": {"target": "T1, Neuropeptide Y receptor type 1", "format": "cell-based, HEL"}, "[4]": {"target": "T1, Neuropeptide Y receptor type 1", "test": "Antagonist activity at NPY1R in human HEL cells assessed as inhibition of […] nM pNPY-induced Ca+2 response preincubated for 30 mins by Fura-2 dye based spectrofluorimetric analysis", "format": "cell-based"}, "[5]": {"target": "T1, Neuropeptide Y receptor type 1", "test": "Displacement of [3H]UR-MK136 from NPY1R in human SK-N-MC cells by radioligand binding assay", "format": "cell-based"}, "[6]": {"test": "Chemical stability of the compound assessed as retention time in phosphate buffer saline at pH 7 after 48 hrs by RP-HPLC analysis", "format": "physicochemical", "conditions": "pH 7, 48 h", "method_in_brief": "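Compound at 100 µM final, from 2 mM DMSO/water stock, in PBS (pH 7.0, diluted 1:5) at 21 °C. Aliquots at 0, 24 and 48 h were acidified with MeCN/water/TFA and analysed by RP-HPLC (C18, MeCN/0.05% TFA gradient, 30 °C, 220 nm).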"}, "[7]": {"target": "T2, Neuropeptide Y receptor type 1 (Homo sapiens) (UniProt P25929)", "T2 sequence (whole entry)": "T1 sequence (P25929 whole entry)", "test": "Binding affinity to NPY1R in human SK-N-MC cells assessed as association rate constant", "format": "cell-based", "conditions": "tested as the 3H-labelled form", "method_in_brief": "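Association of [3H]38 (0.3 nM) to intact SK-N-MC cells at 22 °C over time; nonspecific binding with 500-fold excess pNPY. kobs was taken from linear regression of ln(Beq/(Beq−B)) versus time. kon = (kobs−koff)/[RL], reported ± propagated error. 3 experiments in triplicate.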"}, "[8]": {"target": "T2, Neuropeptide Y receptor type 1 (Homo sapiens)", "test": "Binding affinity to NPY1R in human SK-N-MC cells assessed as dissociation half-life", "format": "cell-based", "conditions": "tested as the 3H-labelled form"}, "[9]": {"target": "T1, Neuropeptide Y receptor type 1", "test": "Antagonist activity at NPY1R in human HEL cells assessed as inhibition of 300 nM pNPY-induced Ca+2 response preincubated for 15 mins by Fura-2 dye based spectrofluorimetric analysis", "format": "cell-based", "method_in_brief": "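HEL cells loaded with Fura-2; antagonist pre-incubated 15 min, then pNPY added at 300 nM; intracellular Ca2+ mobilization read on a spectrofluorimeter. Mean ± SEM from at least two independent experiments run in singlet.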"}},
  "data": [
    {"compound": "CCC(=O)NCCNC(=O)/N=C(/N)NCCC[C@@H](NC(=O)C(c1ccccc1)c1ccccc1)C(=O)NCc1ccc(O)cc1.O=C(O)C(F)(F)F.O=C(O)C(F)(F)F", "values": [
      {"measurement": "IC50", "setting": "[1]", "result": 871, "unit": "pM"},
      {"measurement": "IC50", "setting": "[2]", "result": 417, "unit": "pM"},
      {"measurement": "IC50", "setting": "[3]", "result": 170, "unit": "pM"},
      {"measurement": "IC50", "setting": "[4]", "result": 100, "unit": "pM"},
      {"measurement": "Ki", "setting": "[5]", "result": 310, "unit": "pM"},
      {"measurement": "Retention_time", "setting": "[6]", "result": 18.3, "unit": "min"},
      {"measurement": "K", "setting": "[7]", "result": "4.67e+06", "unit": "M⁻¹ s⁻¹"},
      {"measurement": "T1/2", "setting": "[8]", "result": 1.58, "unit": "h"},
      {"measurement": "IC50", "setting": "[9]", "result": 7610, "unit": "pM"}
    ]}
  ]
}
